Test results: ChEMBL document CHEMBL4052723, “A novel inhibitor of farnesyltransferase with a zinc site recognition moiety and a farnesyl group” (Bioorg Med Chem Lett, 2017)
Calls of active or inactive are those of the source. The rule behind the calls is not given here.

Legend:
Homo sapiens [1] = species: Homo sapiens; assay: Inhibition of human protein farnesyltransferase assessed as enzyme activity in presence of Cu2+ ions (reference value: 49%); design: scale not given: the % may be the effect or the level left
Homo sapiens [2] = species: Homo sapiens; assay: Inhibition of human protein farnesyltransferase assessed as enzyme activity in presence of Ca2+ ions (reference value: 49%); design: scale not given: the % may be the effect or the level left
Homo sapiens [3] = species: Homo sapiens; assay: Inhibition of human protein farnesyltransferase assessed as enzyme activity in presence of Co2+ ions (reference value: 49%); design: scale not given: the % may be the effect or the level left
Homo sapiens [4] = species: Homo sapiens; assay: Inhibition of human protein farnesyltransferase assessed as enzyme activity in presence of Fe2+ ions (reference value: 49%); design: scale not given: the % may be the effect or the level left
Homo sapiens [5] = species: Homo sapiens; assay: Inhibition of human protein farnesyltransferase assessed as enzyme activity in presence of Ni2+ ions (reference value: 49%); design: scale not given: the % may be the effect or the level left
Homo sapiens [6] = species: Homo sapiens; assay: Inhibition of human protein farnesyltransferase assessed as enzyme activity in presence of Zn2+ ions (reference value: 49%); design: scale not given: the % may be the effect or the level left
[7] = Inhibition of human protein farnesyltransferase using dansyl peptide containing CAAX as substrate in presence of farnesyl pyrophosphate after 15 mins by fluorescence assay
ASPC1 [8] = assay: Antiproliferative activity against human AsPC1 cells expressing K-Ras mutant at 0.5 to 10 uM after 2 days by trypan blue staining based assay; assay type: functional, cell-based
Outline: (§1)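 Cells (AsPC-1, K-Ras mutant; or BxPC-3) were seeded at 1.0 × 10^4 per well and grown 1 d at 37 °C. The disulfide prodrug form was then added, and cells were incubated 2 days. At 0, 1 and 2 days after addition, cells were detached and stained with 0.4% trypan blue. Unstained (living) cells were counted.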

BXPC-3 = assay: Antiproliferative activity against human BxPC3 cells at 0.5 to 10 uM after 2 days by trypan blue staining based assay; assay type: functional, cell-based; outline: as §1
ASPC1 [9] = assay: Antiproliferative activity against human AsPC1 cells expressing K-Ras mutant at 10 uM after 1 day in presence of DTT by trypan blue staining based assay; assay type: functional, cell-based
ASPC1 [10] = assay: Antiproliferative activity against human AsPC1 cells expressing K-Ras mutant after 2 days by trypan blue staining based assay; assay type: functional, cell-based; outline: as §1

Activity (Homo sapiens [1]) | Activity (Homo sapiens [2]) | Activity (Homo sapiens [3]) | Activity (Homo sapiens [4]) | Activity (Homo sapiens [5]) | Activity (Homo sapiens [6]) | IC50 [7] | SMILES | Activity (ASPC1 [8]) | Activity (BXPC-3) | Activity (ASPC1 [9]) | Activity (ASPC1 [10])
47% | 48% | 66% | 38% | 67% | 100% | – | SCCNCc1cc(-c2cccc3ccccc23)cc(CNCCS)n1 | – | – | – | –
– | – | – | – | – | – | 900 nM | CC(C)=CCC/C(C)=C/CC/C(C)=C/COC(=O)Nc1cc(CNCCS)nc(CNCCS)c1 | Active | Active | Active | –
– | – | – | – | – | – | 2000 nM | CCCCCCCCCCCCOC(=O)Nc1cc(CNCCS)nc(CNCCS)c1 | – | – | Active | Dose-dependent effect
